Series [1] is described as follows: folding enthalpy; higher = less favourable; fluorescence melt of hairpins on a sequencing array, two-state fit. Particulars: sodium 0.088 M. The essentials:
(§1)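 Folding enthalpy and melting temperature come from bootstrapped two-state fits to Cy3 fluorescence of library hairpins carrying annealed Cy3 and quencher oligos on a sequenced MiSeq flow cell. Imaging was done in 50 mM Na-HEPES pH 8.0, 25 mM NaCl, stepping by 2.5 °C up to 60 °C, and signals were normalised to pre-quench Cy3 and to control constructs. Results of four replicates were combined by inverse variance, and fitted temperatures were raised by 9.35 °C to match UV melts.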

Series [2] is described as follows: melting temperature; fluorescence melt of hairpins on a sequencing array, two-state fit, raised by 9.35 °C to match UV melts. Particulars: sodium 0.088 M. The gist of the method: as §1

GATCAGGCACTGATC ((((((...)))))): in series [1], the folding enthalpy is -43.6 kcal/mol. The Tm in series [2] came to 59.8 °C.
As to GATCAGGCCACTGATC ((((((....)))))), the folding enthalpy in series [1] was -36.4 kcal/mol. The Tm in series [2] was 60.8 °C.
The corresponding values for GATCAGGCTCTGATC ((((((...)))))) are -35.2 kcal/mol and 49.1 °C.
The corresponding values for GATCAGGGAAACTTGATC (((((.(....).))))) are -30.7 kcal/mol and 38.2 °C.
Taken in the same sequence, the figures for GATCAGGGAACTGATC ((((((....)))))) were -33 kcal/mol and 55.5 °C.
As to GATCAGGGAGCTGATC ((((((....)))))), in series [1], the folding enthalpy was -35.2 kcal/mol. In series [2], the Tm came out at 52.4 °C.
Taken in the same sequence, the figures for GATCAGGGCCCTGATC ((((((....)))))) were -58.9 kcal/mol and 60.3 °C.
The corresponding values for GATCAGGGCGCTGATC ((((((....)))))) are -47.4 kcal/mol and 55.4 °C.
For GATCAGGGGGCTGATC ((((((....)))))), the folding enthalpy in series [1] was -38.3 kcal/mol. In series [2], the Tm amounted to 49.7 °C.
Taken in the same sequence, the figures for GATCAGGGGTCTGATC ((((((....)))))) were -32.6 kcal/mol and 50.8 °C.
GATCAGGTACCTGATC ((((((....)))))): in series [1], the folding enthalpy is -40.6 kcal/mol. Moreover, in series [2], the Tm turned out to be 58.8 °C.
The corresponding values for GATCAGGTACTGATC ((((((...)))))) are -41.1 kcal/mol and 61.4 °C.
Taken in the same sequence, the figures for GATCAGGTATCTGATC ((((((....)))))) were -40.8 kcal/mol and 57.5 °C.
The corresponding values for GATCAGGTCACTGATC ((((((....)))))) are -45.8 kcal/mol and 59.4 °C.
Regarding GATCAGTACTCTGATC ((((((....)))))), in series [1], the folding enthalpy is -43.4 kcal/mol. For the same sequence, in series [2], the Tm worked out at 50.4 °C.
Regarding GATCAGTAGGCTGATC ((((((....)))))), the folding enthalpy in series [1] is -42.3 kcal/mol. Also, the Tm in series [2] is 52.4 °C.
Taken in the same sequence, the figures for GATCAGTATGCTGATC ((((((....)))))) were -36.1 kcal/mol and 55.2 °C.
The corresponding values for GATCAGTCAGCTGATC ((((((....)))))) are -40.9 kcal/mol and 51.3 °C.
Taken in the same sequence, the figures for GATCAGTGACCTGATC ((((((....)))))) were -30.1 kcal/mol and 48.7 °C.
Take GATCAGTGGCTGATC ((((((...)))))): in series [1], the folding enthalpy is -22 kcal/mol. For the same sequence, the Tm in series [2] was 49.7 °C.
The corresponding values for GATCAGTGTTCTGATC ((((((....)))))) are -37.3 kcal/mol and 50.2 °C.
Turning to GATCAGTTCCCTGATC ((((((....)))))), the folding enthalpy in series [1] is -32 kcal/mol. Further, the Tm in series [2] is 49.7 °C.
Taken in the same sequence, the figures for GATCATAAAATGATC ((((((...)))))) were -30.7 kcal/mol and 48 °C.
Taken in the same sequence, the figures for GATCATAAAGATGATC ((((((....)))))) were -24.4 kcal/mol and 40 °C.
Taken in the same sequence, the figures for GATCATAACCATGATC ((((((....)))))) were -35.7 kcal/mol and 47.4 °C.
GATCATAAGAATGATC ((((((....)))))): the folding enthalpy in series [1] is -27.7 kcal/mol. Moreover, the Tm in series [2] is 40.1 °C.
The corresponding values for GATCATAAGATGATC ((((((...)))))) are -31.1 kcal/mol and 46.6 °C.
The corresponding values for GATCATACACATGATC ((((((....)))))) are -36 kcal/mol and 47.2 °C.
GATCATACTGATGATC ((((((....)))))): the folding enthalpy in series [1] was -30.2 kcal/mol. Also, the Tm in series [2] was 46.3 °C.
The corresponding values for GATCATAGCGATGATC ((((((....)))))) are -44.1 kcal/mol and 46.9 °C.
Taken in the same sequence, the figures for GATCATAGGATGATC ((((((...)))))) were -30.8 kcal/mol and 48.3 °C.
The corresponding values for GATCATAGGCATGATC ((((((....)))))) are -32.4 kcal/mol and 48.5 °C.
Turning to GATCATAGGTATGATC ((((((....)))))), the folding enthalpy in series [1] is -40.5 kcal/mol. The Tm in series [2] was 49.1 °C.
Turning to GATCATATAGATGATC ((((((....)))))), the folding enthalpy in series [1] was -36.2 kcal/mol. In addition, in series [2], the Tm turned out to be 45.6 °C.
Taken in the same sequence, the figures for GATCATCACGATGATC ((((((....)))))) were -42.6 kcal/mol and 51.8 °C.
Taken in the same sequence, the figures for GATCATCATATGATC ((((((...)))))) were -35.5 kcal/mol and 47.2 °C.
Taken in the same sequence, the figures for GATCATCCAGATGATC ((((((....)))))) were -37.5 kcal/mol and 50.3 °C.
GATCATCCTAATGATC ((((((....)))))): in series [1], the folding enthalpy is -35 kcal/mol. In series [2], the Tm was 49 °C.
The corresponding values for GATCATCGCCATGATC ((((((....)))))) are -35.7 kcal/mol and 46.3 °C.
Turning to GATCATCGCTATGATC ((((((....)))))), in series [1], the folding enthalpy was -38.8 kcal/mol. Further, the Tm in series [2] was determined as 47.2 °C.
Taken in the same sequence, the figures for GATCATCTCAATGATC ((((((....)))))) were -41.6 kcal/mol and 48.9 °C.
The corresponding values for GATCATGAACATGATC ((((((....)))))) are -41 kcal/mol and 54 °C.
For the sequence GATCATGACAATGATC ((((((....)))))), in series [1], the folding enthalpy is -40.6 kcal/mol. Besides, the Tm in series [2] amounted to 56.6 °C.
Taken in the same sequence, the figures for GATCATGACCATGATC ((((((....)))))) were -41.5 kcal/mol and 55.2 °C.
Taken in the same sequence, the figures for GATCATGCACATGATC ((((((....)))))) were -41.5 kcal/mol and 56.3 °C.
The corresponding values for GATCATGCCTATGATC ((((((....)))))) are -42.4 kcal/mol and 52.3 °C.
For GATCATGCGGATGATC ((((((....)))))), in series [1], the folding enthalpy is -34.1 kcal/mol. Also, the Tm in series [2] was 47 °C.
Taken in the same sequence, the figures for GATCATGGAAACACGATC ((((.((....)).)))) were -22.9 kcal/mol and 33.8 °C.
GATCATGGAAACATGATC (((((((....))))))): in series [1], the folding enthalpy is -35.3 kcal/mol. Moreover, the Tm in series [2] turned out to be 56.2 °C.
The corresponding values for GATCATGGCATGATC ((((((...)))))) are -44 kcal/mol and 51.3 °C.
Taken in the same sequence, the figures for GATCATGGGGATGATC ((((((....)))))) were -29.2 kcal/mol and 46.5 °C.
Taken in the same sequence, the figures for GATCATGGTCATGATC ((((((....)))))) were -38 kcal/mol and 51.8 °C.
As to GATCATGTCATGATC ((((((...)))))), the folding enthalpy in series [1] was -32.5 kcal/mol. Further, the Tm in series [2] was 51.3 °C.
Taken in the same sequence, the figures for GATCATGTGAATGATC ((((((....)))))) were -39.3 kcal/mol and 54.6 °C.
The corresponding values for GATCATGTTATGATC ((((((...)))))) are -36.1 kcal/mol and 50.3 °C.
As for GATCATTAAGATGATC ((((((....)))))), the folding enthalpy in series [1] is -34.8 kcal/mol. The Tm in series [2] turned out to be 46.4 °C.
Taken in the same sequence, the figures for GATCATTACGATGATC ((((((....)))))) were -34.9 kcal/mol and 48.5 °C.
On to GATCATTATCATGATC ((((((....)))))), for which the folding enthalpy in series [1] is -38.9 kcal/mol. Besides, in series [2], the Tm was determined as 45.8 °C.
Taken in the same sequence, the figures for GATCATTATTATGATC ((((((....)))))) were -32.2 kcal/mol and 47.5 °C.
GATCATTCAAATGATC ((((((....)))))): the folding enthalpy in series [1] is -34 kcal/mol. Also, in series [2], the Tm came to 47.3 °C.
The corresponding values for GATCATTCAATGATC ((((((...)))))) are -30.6 kcal/mol and 47.1 °C.
The corresponding values for GATCATTGGCATGATC ((((((....)))))) are -30.3 kcal/mol and 45.5 °C.
Taken in the same sequence, the figures for GATCATTGGTATGATC ((((((....)))))) were -31.8 kcal/mol and 46.3 °C.
For the sequence GATCATTGTAATGATC ((((((....)))))), the folding enthalpy in series [1] is -36 kcal/mol. In series [2], the Tm worked out at 50.3 °C.
The corresponding values for GATCATTTACATGATC ((((((....)))))) are -35.2 kcal/mol and 46.3 °C.
Regarding GATCATTTCGATGATC ((((((....)))))), the folding enthalpy in series [1] was -41.6 kcal/mol. For the same sequence, in series [2], the Tm stood at 49.2 °C.
Taken in the same sequence, the figures for GATCATTTGCATGATC ((((((....)))))) were -34.4 kcal/mol and 46.4 °C.
Taken in the same sequence, the figures for GATCCAAACATGGATC ((((((....)))))) were -32.7 kcal/mol and 50.8 °C.
On to GATCCAAAGTTGGATC ((((((....)))))), for which the folding enthalpy in series [1] is -35.2 kcal/mol. The Tm in series [2] stood at 49.8 °C.
Taken in the same sequence, the figures for GATCCAACATTGGATC ((((((....)))))) were -43.3 kcal/mol and 50 °C.
The corresponding values for GATCCAACTATGGATC ((((((....)))))) are -39.6 kcal/mol and 49.6 °C.
GATCCAACTGTGGATC ((((((....)))))): the folding enthalpy in series [1] is -32.6 kcal/mol. Also, the Tm in series [2] worked out at 49.1 °C.
The corresponding values for GATCCAAGATGGATC ((((((...)))))) are -34 kcal/mol and 49 °C.
The corresponding values for GATCCAAGGGTGGATC ((((((....)))))) are -32 kcal/mol and 48.4 °C.
Consider GATCCAAGGTTGGATC ((((((....)))))), for which, in series [1], the folding enthalpy was -37.5 kcal/mol. Further, the Tm in series [2] was 51.4 °C.
Taken in the same sequence, the figures for GATCCAAGTGTGGATC ((((((....)))))) were -32.3 kcal/mol and 50.3 °C.
